# Results taken from ChEMBL document CHEMBL4118021, “Studies of TAK1-centered polypharmacology with novel covalent TAK1 inhibitors” (Bioorg Med Chem, 2017).
# pIC50: −log10 of the molar value. Activity calls are given as the source filed them. No cut-off for these calls is given here.
# What was measured:
# [1] = molecular target: Microtubule-associated serine/threonine-protein kinase 3 (Homo sapiens) (UniProt O60307); assay: Inhibition of MAST3 in human SKCO1 cells at 1 uM after 4 hrs using biotin labeled DLKPDNLLITSLGHIK probe by mass-spectrometric analysis relative to control; assay type: cell-based
# [2] = molecular target: T1, STE20-related kinase adapter protein beta (Homo sapiens) (UniProt Q9C0K7); assay: Inhibition of STLK6 in human SKCO1 cells at 1 uM after 4 hrs using biotin labeled SIKASHILISGDGLVTLSGLSHLHSLV probe by mass-spectrometric analysis relative to control; assay type: cell-based
# T1 sequence (whole entry): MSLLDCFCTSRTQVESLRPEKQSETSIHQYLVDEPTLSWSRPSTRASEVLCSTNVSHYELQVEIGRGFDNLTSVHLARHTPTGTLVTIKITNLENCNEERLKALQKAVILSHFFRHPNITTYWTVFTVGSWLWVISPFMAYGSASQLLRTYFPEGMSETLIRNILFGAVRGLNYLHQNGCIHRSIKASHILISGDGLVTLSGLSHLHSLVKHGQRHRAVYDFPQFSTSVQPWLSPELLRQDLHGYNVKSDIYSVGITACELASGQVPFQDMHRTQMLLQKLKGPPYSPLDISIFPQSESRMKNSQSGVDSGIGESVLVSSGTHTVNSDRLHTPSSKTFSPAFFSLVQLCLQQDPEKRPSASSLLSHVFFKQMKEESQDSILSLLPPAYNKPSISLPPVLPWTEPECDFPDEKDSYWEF
# Summary of the method: (§1)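 Live SK-CO-1 cells exposed to compound at 1 μM or DMSO for 4 h (KiNativ). Lysates then labeled with lysine-reactive ATP/ADP-biotin probe, and probe-labeled kinase peptides quantified by mass spectrometry. Percent inhibition of probe-dependent recovery calculated relative to DMSO-treated cells.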
# [3] = molecular target: Ribosomal protein S6 kinase alpha-4 (Homo sapiens) (UniProt O75676); assay: Inhibition of MSK2 domain1 in human SKCO1 cells at 1 uM after 4 hrs using biotin labeled DLKLENVLLDSEGHIVLTDFGLSK probe by mass-spectrometric analysis relative to control; assay type: cell-based
# [4] = system: MAP4K2 / germinal center kinase (Homo sapiens); assay: Inhibition of GCK in human SKCO1 cells at 1 uM after 4 hrs using biotin labeled DIKGANLLLTLQGDVK probe by mass-spectrometric analysis relative to control
# [5] = molecular target: DNA-dependent protein kinase catalytic subunit (Homo sapiens) (UniProt P78527); assay: Inhibition of DNAPK in human SKCO1 cells at 1 uM after 4 hrs using biotin labeled EHPFLVKGGEDLR probe by mass-spectrometric analysis relative to control; assay type: cell-based
# [6] = molecular target: Cyclin-dependent kinase 7 (Homo sapiens) (UniProt P50613); assay: Inhibition of CDK7 in human SKCO1 cells at 1 uM after 4 hrs using biotin labeled DLKPNNLLLDENGVLK probe by mass-spectrometric analysis relative to control; assay type: cell-based
# [7] = molecular target: T2, Mitogen-activated protein kinase kinase kinase 7 (Homo sapiens) (UniProt O43318); details: 0.6 uM
# T2 sequence (whole entry): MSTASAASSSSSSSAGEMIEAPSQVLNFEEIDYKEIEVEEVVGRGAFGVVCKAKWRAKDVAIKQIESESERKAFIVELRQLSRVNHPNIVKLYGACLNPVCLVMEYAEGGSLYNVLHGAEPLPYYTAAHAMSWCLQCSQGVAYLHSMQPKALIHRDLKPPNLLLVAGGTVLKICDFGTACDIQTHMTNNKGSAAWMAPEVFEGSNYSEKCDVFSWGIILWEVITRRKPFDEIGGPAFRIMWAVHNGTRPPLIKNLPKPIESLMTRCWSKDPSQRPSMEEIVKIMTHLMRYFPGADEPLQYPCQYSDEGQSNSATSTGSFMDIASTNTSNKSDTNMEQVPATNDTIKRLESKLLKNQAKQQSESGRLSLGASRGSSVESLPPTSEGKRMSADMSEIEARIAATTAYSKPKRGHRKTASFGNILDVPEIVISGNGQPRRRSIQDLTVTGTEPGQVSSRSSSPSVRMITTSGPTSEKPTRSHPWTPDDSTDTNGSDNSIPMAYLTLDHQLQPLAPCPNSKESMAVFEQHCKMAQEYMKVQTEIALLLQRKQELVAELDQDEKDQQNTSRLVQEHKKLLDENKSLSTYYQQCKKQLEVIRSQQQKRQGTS
# [8] = molecular target: Mitogen-activated protein kinase kinase kinase 4 (Homo sapiens) (UniProt Q9Y6R4); assay: Inhibition of MAP3K4 in human SKCO1 cells at 1 uM after 4 hrs using biotin labeled DIKGANIFLTSSGLIK probe by mass-spectrometric analysis relative to control; assay type: cell-based
# [9] = molecular target: T3, Non-receptor tyrosine-protein kinase TNK1 (Homo sapiens) (UniProt Q13470); assay: Inhibition of TNK1 in human SKCO1 cells at 1 uM after 4 hrs using biotin labeled SVPVAVKSLR probe by mass-spectrometric analysis relative to control; assay type: cell-based; summary of the method: as §1
# T3 sequence (whole entry): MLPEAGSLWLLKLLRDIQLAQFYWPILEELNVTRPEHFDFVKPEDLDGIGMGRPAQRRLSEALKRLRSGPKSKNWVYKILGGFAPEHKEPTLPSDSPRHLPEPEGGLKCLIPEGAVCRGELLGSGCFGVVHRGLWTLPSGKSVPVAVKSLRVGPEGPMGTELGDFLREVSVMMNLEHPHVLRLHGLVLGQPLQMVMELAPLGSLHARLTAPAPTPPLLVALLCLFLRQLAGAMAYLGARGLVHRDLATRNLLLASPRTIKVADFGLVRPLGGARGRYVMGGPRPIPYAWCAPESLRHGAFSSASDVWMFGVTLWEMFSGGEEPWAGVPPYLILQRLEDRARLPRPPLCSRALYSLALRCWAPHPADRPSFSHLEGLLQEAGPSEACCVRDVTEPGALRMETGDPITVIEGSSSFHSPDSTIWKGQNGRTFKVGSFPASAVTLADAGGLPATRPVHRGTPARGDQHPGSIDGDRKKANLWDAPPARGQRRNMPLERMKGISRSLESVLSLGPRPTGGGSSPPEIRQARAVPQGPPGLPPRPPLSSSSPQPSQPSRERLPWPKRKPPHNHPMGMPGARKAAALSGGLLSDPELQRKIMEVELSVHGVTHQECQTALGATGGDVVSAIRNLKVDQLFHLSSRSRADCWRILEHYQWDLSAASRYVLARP
# [10] = molecular target: Tyrosine-protein kinase Lyn (Homo sapiens) (UniProt P07948); assay: Inhibition of LYN in human SKCO1 cells at 1 uM after 4 hrs using biotin labeled VAVKTLKPGTMSVQAFLEEANLMK probe by mass-spectrometric analysis relative to control; assay type: cell-based
# ASPC1 = assay: Antiproliferative activity against human AsPC1 cells harboring KRAS G12D mutant after 72 hrs by CellTiter-Glo assay; assay type: functional, cell-based; details: ASPC1, 72 h
# [11] = molecular target: Tyrosine-protein kinase ZAP-70 (Homo sapiens) (UniProt P43403); assay: Inhibition of ZAP70 in human SKCO1 cells at 1 uM after 4 hrs using biotin labeled ISDFGLSKALGADDSYYTAR probe by mass-spectrometric analysis relative to control; assay type: cell-based
# Mitogen-activated protein kinase kinase kinase 4 (Homo sapiens), sequence (Q9Y6R4 whole entry): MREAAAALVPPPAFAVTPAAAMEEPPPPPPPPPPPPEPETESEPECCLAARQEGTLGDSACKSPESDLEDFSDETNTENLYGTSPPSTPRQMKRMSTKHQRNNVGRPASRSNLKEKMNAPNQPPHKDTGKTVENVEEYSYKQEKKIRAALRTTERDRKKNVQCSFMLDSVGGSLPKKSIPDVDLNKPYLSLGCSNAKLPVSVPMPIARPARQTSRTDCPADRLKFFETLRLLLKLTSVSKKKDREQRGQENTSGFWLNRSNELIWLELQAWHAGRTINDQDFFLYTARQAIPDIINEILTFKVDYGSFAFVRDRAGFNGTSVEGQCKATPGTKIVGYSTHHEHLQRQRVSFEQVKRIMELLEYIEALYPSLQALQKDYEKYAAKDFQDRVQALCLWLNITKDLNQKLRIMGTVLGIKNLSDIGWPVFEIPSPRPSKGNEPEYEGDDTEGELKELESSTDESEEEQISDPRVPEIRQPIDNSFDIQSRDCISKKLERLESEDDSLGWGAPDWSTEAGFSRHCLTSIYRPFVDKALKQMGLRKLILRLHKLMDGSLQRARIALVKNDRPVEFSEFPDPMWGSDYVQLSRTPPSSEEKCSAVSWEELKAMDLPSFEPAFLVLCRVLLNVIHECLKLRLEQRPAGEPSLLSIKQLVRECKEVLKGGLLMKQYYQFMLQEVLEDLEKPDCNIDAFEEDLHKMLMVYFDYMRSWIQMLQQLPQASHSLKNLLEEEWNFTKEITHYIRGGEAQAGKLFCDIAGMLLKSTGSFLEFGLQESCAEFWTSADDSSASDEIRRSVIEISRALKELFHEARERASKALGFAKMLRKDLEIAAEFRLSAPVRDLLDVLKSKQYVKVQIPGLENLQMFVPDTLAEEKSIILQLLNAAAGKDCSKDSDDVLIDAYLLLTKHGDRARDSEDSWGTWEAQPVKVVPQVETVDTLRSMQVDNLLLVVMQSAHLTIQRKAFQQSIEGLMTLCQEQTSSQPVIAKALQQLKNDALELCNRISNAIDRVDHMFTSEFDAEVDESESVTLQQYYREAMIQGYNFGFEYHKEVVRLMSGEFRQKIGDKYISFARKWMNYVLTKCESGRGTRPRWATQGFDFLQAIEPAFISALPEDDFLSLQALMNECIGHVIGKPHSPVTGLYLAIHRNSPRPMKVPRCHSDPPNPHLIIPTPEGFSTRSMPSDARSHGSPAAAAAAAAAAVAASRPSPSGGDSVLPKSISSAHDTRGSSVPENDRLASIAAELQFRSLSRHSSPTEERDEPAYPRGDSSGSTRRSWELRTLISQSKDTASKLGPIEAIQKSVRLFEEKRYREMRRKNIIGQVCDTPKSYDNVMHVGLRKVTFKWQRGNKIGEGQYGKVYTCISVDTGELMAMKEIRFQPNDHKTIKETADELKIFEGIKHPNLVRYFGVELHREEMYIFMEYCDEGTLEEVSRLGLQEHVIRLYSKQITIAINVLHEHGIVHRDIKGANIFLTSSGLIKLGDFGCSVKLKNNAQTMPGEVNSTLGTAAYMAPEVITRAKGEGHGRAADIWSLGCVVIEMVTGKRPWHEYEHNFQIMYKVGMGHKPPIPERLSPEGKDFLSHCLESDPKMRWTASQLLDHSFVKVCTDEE
# Microtubule-associated serine/threonine-protein kinase 3 (Homo sapiens), sequence (O60307 whole entry): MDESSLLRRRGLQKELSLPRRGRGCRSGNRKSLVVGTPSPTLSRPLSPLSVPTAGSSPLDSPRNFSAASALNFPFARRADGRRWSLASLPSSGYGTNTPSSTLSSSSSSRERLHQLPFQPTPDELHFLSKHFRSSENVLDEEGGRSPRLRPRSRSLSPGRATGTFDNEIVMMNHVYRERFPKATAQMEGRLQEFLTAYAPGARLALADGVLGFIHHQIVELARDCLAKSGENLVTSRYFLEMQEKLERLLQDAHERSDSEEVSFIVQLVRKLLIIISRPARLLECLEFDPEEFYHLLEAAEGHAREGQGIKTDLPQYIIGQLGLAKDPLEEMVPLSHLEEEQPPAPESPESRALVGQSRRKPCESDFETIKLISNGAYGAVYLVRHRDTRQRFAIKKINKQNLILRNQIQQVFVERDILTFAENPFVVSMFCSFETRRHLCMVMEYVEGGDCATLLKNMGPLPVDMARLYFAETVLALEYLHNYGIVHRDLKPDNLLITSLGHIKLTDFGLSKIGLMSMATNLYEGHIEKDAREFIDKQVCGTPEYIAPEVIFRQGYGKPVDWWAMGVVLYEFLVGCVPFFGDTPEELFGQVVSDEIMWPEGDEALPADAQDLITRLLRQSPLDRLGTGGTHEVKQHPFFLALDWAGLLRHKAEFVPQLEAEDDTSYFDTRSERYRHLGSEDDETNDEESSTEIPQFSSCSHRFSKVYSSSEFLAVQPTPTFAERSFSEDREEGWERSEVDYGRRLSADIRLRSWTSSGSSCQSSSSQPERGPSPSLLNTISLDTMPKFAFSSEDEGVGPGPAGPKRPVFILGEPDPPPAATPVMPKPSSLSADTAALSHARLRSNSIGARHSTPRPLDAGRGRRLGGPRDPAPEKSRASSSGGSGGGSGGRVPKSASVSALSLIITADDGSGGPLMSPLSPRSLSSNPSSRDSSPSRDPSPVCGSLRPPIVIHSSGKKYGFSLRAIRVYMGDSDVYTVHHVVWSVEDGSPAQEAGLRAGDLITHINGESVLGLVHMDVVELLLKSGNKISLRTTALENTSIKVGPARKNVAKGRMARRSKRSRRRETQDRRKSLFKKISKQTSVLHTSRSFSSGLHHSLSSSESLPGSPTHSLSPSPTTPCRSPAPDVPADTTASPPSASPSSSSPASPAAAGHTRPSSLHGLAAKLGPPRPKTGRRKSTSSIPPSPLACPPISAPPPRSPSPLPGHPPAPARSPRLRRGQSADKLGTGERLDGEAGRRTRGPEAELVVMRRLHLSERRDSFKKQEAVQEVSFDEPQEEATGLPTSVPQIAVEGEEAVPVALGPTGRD
# Cyclin-dependent kinase 7 (Homo sapiens), sequence (P50613 whole entry): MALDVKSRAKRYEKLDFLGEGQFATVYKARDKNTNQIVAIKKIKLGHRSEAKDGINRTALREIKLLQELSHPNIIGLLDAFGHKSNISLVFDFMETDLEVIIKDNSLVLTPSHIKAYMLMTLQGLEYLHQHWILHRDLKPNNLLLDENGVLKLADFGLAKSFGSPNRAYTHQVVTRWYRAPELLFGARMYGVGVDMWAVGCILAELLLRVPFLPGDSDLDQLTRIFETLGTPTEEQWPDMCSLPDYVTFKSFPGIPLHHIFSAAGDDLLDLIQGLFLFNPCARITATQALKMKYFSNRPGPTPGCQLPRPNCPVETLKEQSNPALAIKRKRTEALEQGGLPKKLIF
# Ribosomal protein S6 kinase alpha-4 (Homo sapiens), sequence (O75676 whole entry, looked up, the tested form may be a part): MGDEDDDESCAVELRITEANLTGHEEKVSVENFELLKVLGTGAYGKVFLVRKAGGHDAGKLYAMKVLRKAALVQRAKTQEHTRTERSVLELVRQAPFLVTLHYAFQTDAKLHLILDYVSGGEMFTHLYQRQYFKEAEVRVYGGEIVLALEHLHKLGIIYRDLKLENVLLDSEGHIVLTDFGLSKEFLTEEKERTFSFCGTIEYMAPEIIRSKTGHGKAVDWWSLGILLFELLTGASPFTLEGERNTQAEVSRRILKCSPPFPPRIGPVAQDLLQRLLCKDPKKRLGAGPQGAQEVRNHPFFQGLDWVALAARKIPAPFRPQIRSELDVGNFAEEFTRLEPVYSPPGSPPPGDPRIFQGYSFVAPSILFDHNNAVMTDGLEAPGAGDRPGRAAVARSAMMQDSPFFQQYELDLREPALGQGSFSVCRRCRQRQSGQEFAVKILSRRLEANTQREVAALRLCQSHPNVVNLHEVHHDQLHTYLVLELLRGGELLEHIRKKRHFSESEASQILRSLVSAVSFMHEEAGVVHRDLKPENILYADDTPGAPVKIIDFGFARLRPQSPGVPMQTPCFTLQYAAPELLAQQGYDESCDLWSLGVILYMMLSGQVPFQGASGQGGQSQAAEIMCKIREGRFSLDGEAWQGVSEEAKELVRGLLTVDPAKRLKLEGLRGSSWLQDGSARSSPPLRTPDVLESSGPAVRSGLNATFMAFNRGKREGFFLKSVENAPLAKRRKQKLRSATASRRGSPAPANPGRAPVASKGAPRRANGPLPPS
# Tyrosine-protein kinase Lyn (Homo sapiens), sequence (P07948 2-512 limits assumed): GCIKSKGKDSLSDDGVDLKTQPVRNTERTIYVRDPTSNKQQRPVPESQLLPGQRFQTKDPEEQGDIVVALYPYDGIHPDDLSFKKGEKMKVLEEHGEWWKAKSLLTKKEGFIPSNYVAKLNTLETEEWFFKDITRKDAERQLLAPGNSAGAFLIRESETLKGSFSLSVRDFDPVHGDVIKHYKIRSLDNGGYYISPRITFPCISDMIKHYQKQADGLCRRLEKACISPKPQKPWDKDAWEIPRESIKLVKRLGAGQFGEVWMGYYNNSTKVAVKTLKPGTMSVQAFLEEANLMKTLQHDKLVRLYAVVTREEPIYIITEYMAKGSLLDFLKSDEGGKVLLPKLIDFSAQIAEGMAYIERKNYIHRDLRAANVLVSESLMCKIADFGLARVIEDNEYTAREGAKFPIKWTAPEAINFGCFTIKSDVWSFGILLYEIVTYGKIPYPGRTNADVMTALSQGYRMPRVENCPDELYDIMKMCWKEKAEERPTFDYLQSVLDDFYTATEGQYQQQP
SMILES,inhibition [1] [%],inhibition [2] [%],inhibition [3] [%],inhibition [4] [%],inhibition [5] [%],inhibition [6] [%],inhibition [7],inhibition [8] [%],inhibition [9] [%],inhibition [10] [%],pIC50 (ASPC1),inhibition [11] [%]
C=CC(=O)Nc1ccccc1Nc1nc(Nc2ccc(N3CCN(C)CC3)cc2)ncc1Cl,13.2,27.1,24.5,37.1,0.5,31.5,Active,63.3,98.3,16.5,–,–
COc1cc(O)c2c(c1)/C=C/C[C@H](O)[C@H](O)C(=O)/C=C\C[C@H](C)OC2=O,39.2,24.9,39.8,–,21.7,-3.7,Active,17.8,13.9,-5.1,5.22,63.6
C=CC(=O)Nc1ccccc1Oc1nc(Nc2cnn(CCOC)c2)ncc1Cl,30.6,34.4,10.4,34.3,16.2,9.5,–,12.9,48.3,2.8,5.87,34.1
